Common to all, as to format: functional, cell-based
The subject of assay [1] is E2R. The experiment in a line: Antioxidant activity in human E2R cells assessed as intracellular peroxide level at 25 to 100 uM after 1 hr by flow cytometry in presence of DCFH-DA. Summed up:
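E2R cells (EBV-positive, apoptosis-resistant isogenic Burkitt line) in RPMI with 4 mM L-glutamine, 10% FCS, 37 °C, 5% CO2. Compounds in DMSO (0.2%) for 1 h in RPMI, then 10 µM DCFH-DA for 20 min at 37 °C. Flow cytometry, excitation 488 nm, emission 533 nm (FL-1), 10,000 events per sample.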

A further assay concerns BL-41. The experiment in a line: Induction of apoptosis in human EBV deficient BL41 cells assessed as condensed and fragmented nuclei at 25 to 100 uM after 18 hrs by epifluorescent microscopy. Summed up:
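BL41 (EBV-negative Burkitt lymphoma) cells in RPMI with 4 mM L-glutamine, 10% FCS at 37 °C, 5% CO2. Seeded at 3 × 10^5 cells/mL and exposed 18 h to compounds in DMSO (≤0.5% v/v). Cells fixed in 4% p-formaldehyde, stained with DAPI 0.2 µg/mL. At least 500 cells in random fields scored by epifluorescence for condensed/fragmented nuclei.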

Assay [2] relates to E2R. Put plainly: Induction of apoptosis in human E2R cells expressing EBV assessed as condensed and fragmented nuclei at 25 to 100 uM after 18 hrs by epifluorescent microscopy. Summed up:
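BL41-derived E2R cells (EBV-positive, apoptosis-resistant) grown in RPMI with 4 mM L-glutamine and 10% FCS at 37 °C, 5% CO2. Seeded at 3 × 10^5 cells/mL and exposed to compounds in DMSO (≤0.5% v/v) for 18 h. Cells fixed in 4% p-formaldehyde and stained with DAPI (0.2 µg/mL). Condensed/fragmented nuclei scored in ≥500 cells from random fields by epifluorescence microscopy.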

Calls of active or inactive are those of the source. No cut-off for these calls is given here.

For the compound `COc1cc(C[C@H]2C(=O)OC[C@@H]2Cc2ccc(O)c(O)c2)ccc1O`, in the assay with E2R [1], the result was Active. `COc1cc(C[C@H]2COC(=O)[C@@H]2C(O)c2ccc(O)c(OC)c2)ccc1O` (stereo partly specified): the outcome in the assay with BL-41 and with E2R [2] was inactive. On to `COc1cc2c(cc1O)[C@H](c1ccc(O)c(O)c1)[C@H]1COC[C@@H]1C2`, for which, in the assay with E2R [1], the result was inactive.

Take `COc1cc(C[C@H]2CO[C@H](c3ccc(O)c(OC)c3)[C@H]2CO)ccc1O`: the result with BL-41 and in the assay with E2R [2] was inactive.

As to `COc1cc([C@H]2c3cc(O)c(OC)cc3C[C@H]3COC[C@@H]32)ccc1O`, the result in the assay with BL-41 and with E2R [2] was Active. Further, the result in the assay on E2R [1] was inactive.

On to `COc1cc(/C=C2\C(=O)OC[C@@H]2C(=O)c2ccc(O)c(OC)c2)ccc1O`, for which, in the assay on E2R [2], the outcome was Active. With `COc1cc(C[C@H]2COC(=O)[C@@H]2Cc2ccc(O)c(OC)c2)ccc1O`, the outcome with BL-41, in the assay with E2R [2] and in the assay with E2R [1] was Active.

On to `COc1cc(C(=O)[C@H]2COC(=O)[C@@H]2C(O)c2ccc(O)c(OC)c2)ccc1O` (stereo partly specified), for which, in the assay with E2R [2], the result was Active. With `COc1cc([C@H]2c3cc(O)c(OC)cc3C[C@H]3C(=O)OC[C@H]23)ccc1O`, the result in the assay on BL-41 and with E2R [2] was inactive. Moreover, the outcome in the assay on E2R [1] was Active.

`COc1cc(C[C@H]2C(=O)OC[C@@H]2[C@H](O)c2ccc(O)c(OC)c2)ccc1O`: the result in the assay with BL-41 and in the assay with E2R [2] was inactive.

For the compound `COc1cc([C@H]2c3cc(O)c(OC)cc3C[C@@H](CO)[C@@H]2CO)ccc1O`, the result in the assay on BL-41 and in the assay with E2R [2] was inactive.

These data come from ChEMBL document CHEMBL1152389, “A novel and efficient synthesis of highly oxidized lignans by a methyltrioxorhenium/hydrogen peroxide catalytic system. Studies on their apoptogenic and antioxidant activity” (Bioorg Med Chem, 2009).
